Bioassay records as filed in PubChem.
An excerpt weighted towards active compounds, which were near 1.8% of everything screened.
M5 ag: CHRM5 agonism in calcium assay | P08912 | 360,000 tested, 0.19% active | CHO-K1 hM5 cells, Fluo-8 calcium fluorescence; 0% DMSO wells, 100% maximal acetylcholine response | activation, % at 3 µM;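 active means activation above the run's mean over test compounds plus 3 SD, cut at about 23% in these data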;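 further: signal is peak over basal fluorescence ratio across the kinetic read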
Target sequence (P08912 whole entry, looked up): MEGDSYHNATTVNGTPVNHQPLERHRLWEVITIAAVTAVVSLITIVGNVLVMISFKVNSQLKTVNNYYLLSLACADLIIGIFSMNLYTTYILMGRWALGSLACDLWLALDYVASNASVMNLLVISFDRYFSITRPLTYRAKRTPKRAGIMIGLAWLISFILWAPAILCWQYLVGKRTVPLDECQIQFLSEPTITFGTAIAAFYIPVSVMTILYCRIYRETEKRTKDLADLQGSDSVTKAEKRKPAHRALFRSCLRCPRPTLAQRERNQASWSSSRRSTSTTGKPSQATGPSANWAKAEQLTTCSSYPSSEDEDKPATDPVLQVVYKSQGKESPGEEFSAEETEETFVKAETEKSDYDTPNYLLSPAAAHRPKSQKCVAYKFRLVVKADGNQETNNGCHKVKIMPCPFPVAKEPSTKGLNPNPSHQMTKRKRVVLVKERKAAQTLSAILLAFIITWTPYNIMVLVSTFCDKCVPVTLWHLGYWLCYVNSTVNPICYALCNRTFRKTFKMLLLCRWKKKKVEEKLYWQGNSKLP
M4 ag: CHRM4 agonism in calcium assay; CHO-K1 hM4/Gqi5, Fluo-8 calcium fluorescence; vehicle 0%, full acetylcholine response 100%; activation, % at 3 µM; 360,000 tested, 0.14% active; AID 624127;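 active means activation above the run mean over all test wells plus 3 SD, cut at about 32% in these data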;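 further: peak over basal fluorescence ratio per well then scaled between controls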
CHRM4 antagonist: CHRM4 antagonism in calcium assay | P08173 | CHO-hM4 cells, ACh EC80, Fluo-8 calcium fluorescence | inhibition, % at 3 µM | 360,000 tested, 0.73% active | AID 624125;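 active means inhibition above its plate's cutoff, the mean inhibition of sample wells plus 3 SD, cut at about 27% in these data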
M5 PAM: positive allosteric modulators of human muscarinic M5 receptor; P08912; CHO-K1 hM5, Fluo-8 calcium, ACh EC20 PAM; 0% = ACh EC20, 100% = ACh EC100; activation, % at 3 µM; 360,000 tested, 0.3% active;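 active means activation above the run cutoff, the mean activation of all test compounds plus 3 SD, cut at about 18% in these data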
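system = human M5 receptor in CHO-K1 cells | compound = one concentration, 3 µM final (nominal) | schedule = Post-acetylcholine fluorescence recording 140 s | signal = Fluo-8 calcium dye fluorescence, kinetic read | benchmarks = low control EC20 acetylcholine (0%), high control EC100 acetylcholine (100%) | repeats = singlicate, one well per test compound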
M5 antag: CHRM5 antagonism in calcium assay; P08912; CHO-hM5 cells, Fluo-8 calcium fluorescence, ACh EC80; inhibition, % at 3 µM; 360,000 tested, 0.59% active;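 active means inhibition above a per-plate cutoff, the mean of that plate's test compounds plus 3 SD, cut at about 27% in these data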
CHRM4 PAM: potentiates acetylcholine response at human M4 receptor. CHO-K1 hM4/Gqi5, Fluo-8 calcium fluorescence, ACh EC20; 0% = ACh EC20, 100% = maximal ACh. activation, % at 3 µM. 360,000 tested, 0.4% active. AID 624126;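 active means activation above its plate's cutoff, the mean activation of sample wells plus 3 SD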
Of the large screens only hits and unclear results are named; the others gave an inactive call.

COc1ccccc1N1CCN(C(=O)c2ccc(CS(=O)(=O)c3ccccc3OC)o2)CC1	M5 ag 34
C/C(CC(=O)Nc1cccnc1)=N\NC(=O)c1ccc([N+](=O)[O-])c(Cl)c1	none
COC(=O)COc1cccc(NC(=O)C(c2ccccc2)c2ccccc2)c1	none
COc1cccc(NC(=O)c2sc3nc(N4CCOCC4)c4c(c3c2N)CCCC4)c1	none
Cn1c(=O)c([N+](=O)[O-])c(Cl)c2ccccc21	CHRM4 antagonist 41.1
O=C(NCc1ccccc1)C(=O)c1cn(CC(=O)N2CCOCC2)c2ccccc12	none
COCCCN1CCN(C2Cc3ccccc3Sc3ccc(Cl)cc32)CC1 (stereo not given)	M5 antag 30
COc1cc(/C=N/N2CCCCC2)cc(OC)c1O	none
Cc1ccc2c(C)c(C(=O)Nc3ccc(S(N)(=O)=O)cc3)oc2c1C	M5 PAM 27
CCOC(=O)COc1ccccc1/C=C\[N+](=O)[O-]	CHRM4 antagonist 27.5
O=C(Nc1ccc(Oc2ccccc2)cc1)c1csc([C@@H]2O[C@H](CO)[C@H](O)[C@H](O)[C@H]2O)n1	none
CC(=O)Nc1ccc(S(=O)(=O)Nc2nc(C)nc3sc(C)c(C)c23)cc1	CHRM4 PAM 21.3
CC(=O)c1cccc(NC(=O)C2CCCN2S(=O)(=O)c2cccs2)c1 (stereo not given)	none
COC(=O)[C@@]1(Sc2ccc(C)cc2)CC(=O)N[C@@H]1c1ccc(Br)cc1	none
NCCCCCc1nnc(SC/C=C/c2ccccc2)o1	CHRM4 antagonist 38.5
Cc1ccc(NC(=S)NNC(=O)c2cccc([N+](=O)[O-])c2)cc1Cl	M5 antag 28
COc1ccc(CC(=O)OCC(=O)Nc2ncc(Cl)cc2Cl)cc1OC	CHRM4 antagonist 27
O=C1C2C3C=CC(O3)C2C(=O)N1Nc1ccccc1 (stereo not given)	none
COc1ccc(NC(=O)Nc2ccc(OCC(=O)N3CCOCC3)cc2)cc1OC	none
CC1(C)C(/C=C/C=C/C=C/C=C2\N(CCCCS(=O)(=O)O)c3ccc4ccccc4c3C2(C)C)=[N+](CCCCS(=O)(=O)[O-])c2ccc3ccccc3c21	none
COc1ccc(S(=O)(=O)n2nc(OC(=O)c3ccccc3)cc2N)cc1	none
CN1CCC(Oc2ccc(Sc3ccccc3)cc2)CC1	CHRM4 antagonist 34
Cc1cc(-n2cccn2)ccc1CN1CCN(CC(C)C)C(CCO)C1 (stereo not given)	CHRM4 antagonist 55
Cc1nc2ccccn2c1C(=O)N=Nc1c(O)n(CCC(C)C)c2ccccc12	none
CC(C)Cc1ccc(CN2CCCC(NC(=O)CCN3CCCO3)C2)cc1 (stereo not given)	none
CC(C(=O)NCC1(c2ccccc2)CCCC1)N1CCOCC1 (stereo not given)	none
CCOCCN1CCN(C2c3ccccc3CSc3ccccc32)CC1 (stereo not given)	CHRM4 antagonist 99, M5 antag 100
CCOC(=O)c1sc(=NC(=O)c2ccc(S(=O)(=O)N(C)c3ccccc3)cc2)n(C)c1C	CHRM4 PAM 27.3
CCCCOCCCNC(=O)C[C@@H]1C[C@@]2(C(=O)OC)CCCCC=C2N(CCc2ccc(OC)c(OC)c2)C1=O	none
Cc1ccc(C)c(S(=O)(=O)N2CCN(C(=O)CSc3ccccc3F)CC2)c1	none
O=C1NC2(CCOc3ccccc32)C(=O)N1CC(=O)N(Cc1ccccc1)C1CCS(=O)(=O)C1 (stereo not given)	M5 PAM 22
O=c1c2ccccc2nc2n1CCS2	none
Cc1nc2sc(C(c3ccc(Cl)cc3)N3CC(C)OC(C)C3)c(O)n2n1 (stereo not given)	CHRM4 PAM 17
Cc1ccc2nc(COC(=O)c3cnccn3)cc(=O)n2c1	none
COC(=O)[C@H](Cc1ccccc1)NC(=O)NCCc1ccc(F)cc1	M5 antag 30
O=C(Cc1ccccc1[N+](=O)[O-])Nc1ccc(S(=O)(=O)N2CCCC2)cc1	none
O=C(CN1CCN(c2ccccc2)CC1)Nc1ccc2c(c1)CCC2	CHRM4 PAM 20.5
Cc1noc(C)c1S(=O)(=O)Nc1ccc(C(=O)N2CCN(c3cccc(Cl)c3)CC2)cc1	M4 ag 35, M5 antag 27
CC1CCN(C(=O)c2cc(S(=O)(=O)N3CCCCC3)c[nH]2)CC1	none
CN1CCN(C2=Cc3ccccc3Sc3cc(F)c(F)cc32)CC1	none
O=C(O)c1ccc(CN2C[C@@H](CO)O[C@@H](n3cnc4c(NCc5ccco5)ncnc43)C2)cc1	none
Cc1ccc(S(=O)(=O)N2[C@H](CC(=O)c3cccc4ccccc34)OC[C@@H]2C(C)C)cc1	none
Cc1onc(-c2ccccc2)c1C(=O)NNC(=S)NC(=O)c1ccc2c(c1)OCO2	M4 ag 70
O=C(c1ccc(OC2CCN(CCCc3ccccc3)CC2)cc1)N1CCCC1	CHRM4 antagonist 30.5
COc1cccc(C(C(=O)NC(C)(C)C)N(CCc2ccccc2)C(=O)CCC(=O)Nc2cc(C)on2)c1OC (stereo not given)	none
O=C(CN1CCN(c2ccccc2)CC1)Nc1ccncc1	none
CCOC(=O)C1[C@H]2C(=O)N(C(C)c3ccc(OC)cc3)C[C@]23C=C[C@H]1O3 (stereo not given in full)	CHRM4 antagonist 75
CSc1ccc(CN(C)C(=O)C(c2ccccc2)c2ccccc2)cc1	none
CC1(C(=O)NS(=O)(=O)c2ccccc2)CCN1C(=O)Cc1cccs1 (stereo not given)	none
Cc1[nH]n(-c2ccccc2)c(=O)c1C(=O)c1ccccc1	M5 PAM 21
O=C(O)CCC(=O)NNc1nc2ccccc2nc1-c1ccccc1	M5 PAM 19
COc1ccccc1N1CCN(C(=O)c2oc3ccccc3c2C)CC1	none
COc1ccc(OC)c(/C=C2/Sc3ccccc3C2=O)c1	M5 ag 63.0, M5 antag 42.6
COc1ccc(OCCN2CCC(C(=O)NC(c3ccsc3)c3ccccc3C)CC2)cc1 (stereo not given)	none
FC(F)(F)Oc1ccccc1C(c1nnnn1C1CCCC1)N1CCN(C/C=C/c2ccccc2)CC1 (stereo not given)	M5 antag 64.4
COCCN(C(=O)COC(=O)c1cccnc1Cl)c1c(N)n(Cc2ccccc2)c(=O)[nH]c1=O	none
CCOC(=O)C1CCCN(C(=O)Cn2nc(C)c3c(C)n(-c4ccccc4)nc3c2=O)C1 (stereo not given)	CHRM4 PAM 17.5
O=C(NCc1ccccc1)NC1(C(=O)N2CCOCC2)CCCCC1	M5 PAM 42
COc1ccc(NC(=O)CSc2nncn2N)c(OC)c1	none
c1ccc2c(CCNc3ncnc4nc[nH]c34)cccc2c1	CHRM4 antagonist 29, M5 antag 33
